ChEMBL document CHEMBL4680109, “A road map for prioritizing warheads for cysteine targeting covalent inhibitors” (Eur J Med Chem, 2018)
Counter-ions that a name gives are not always drawn.

Experiments:
Escherichia coli [1] = assay: Inhibition of Escherichia coli MurA assessed as residual activity at 100 uM using UNAG and PEP as substrate preincubated for 30 mins in presence of UNAG followed by PEP addition and measured after 15 mins by malachite green colorimetric assay relative to control; settings: time 45.0 min
[2] = molecular target: Cathepsin B (Homo sapiens) (UniProt P07858); assay: Inhibition of recombinant cathepsin B (unknown origin) exopeptidase activity expressed in Escherichia coli assessed as residual activity at 100 uM using Abz-GIVRAK(Dnp)-OH as substrate preincubated for 30 mins under shaking in presence of 5 mM cysteine followed by substrate addition relative to control
[3] = Inhibition of Escherichia coli MurA using UNAG and PEP as substrate preincubated for 30 mins in presence of UNAG followed by PEP addition and measured after 15 mins by malachite green colorimetric assay
In short: (§1)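 IC50 from MurA (E. coli or S. aureus) residual activities at seven compound concentrations. Conditions: 30 min preincubation with UNAG at 37 °C, then PEP, 15 min at 37 °C, in 50 mM Hepes pH 7.8, 0.005% Triton X-114 and 5% DMSO. Malachite green read at 650 nm. Values are means of duplicates.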

Staphylococcus aureus = assay: Inhibition of Staphylococcus aureus MurA expressed in Escherichia coli assessed as residual activity at 100 uM using UNAG and PEP as substrate preincubated for 30 mins in presence of UNAG followed by PEP addition and measured after 15 mins by malachite green colorimetric assay relative to control; settings: time 45.0 min
[4] = molecular target: Cathepsin B (Homo sapiens) (UniProt P07858); assay: Inhibition of recombinant cathepsin B (unknown origin) endopeptidase activity expressed in Escherichia coli assessed as residual activity at 100 uM using Z-RR-AMC as substrate preincubated for 30 mins under shaking in presence of 5 mM cysteine followed by substrate addition relative to control
[5] = Inhibition of recombinant cathepsin X (unknown origin) expressed in Pichia pastoris assessed as residual activity at 100 uM using Abz-Fek(Dnp)-OH as substrate preincubated for 30 mins under shaking in presence of 5 mM cysteine followed by substrate addition relative to control; settings: Homo sapiens
[6] = Inhibition of Staphylococcus aureus MurA expressed in Escherichia coli using UNAG and PEP as substrate preincubated for 30 mins in presence of UNAG followed by PEP addition and measured after 15 mins by malachite green colorimetric assay; in short: as §1
Escherichia coli [7] = assay: Inhibition of Escherichia coli MurA assessed as residual activity at 100 uM using UNAG and PEP as substrate preincubated for 30 mins in presence of UNAG followed by PEP addition and measured after 15 mins in presence of 5 mM cysteine by malachite green colorimetric assay relative to control; settings: time 45.0 min
In short: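 MurA from E. coli, with the enzyme diluted in Hepes pH 7.8 containing cysteine (15 mM in buffer, giving 5 mM in incubation). Preincubated with UNAG and compound for 30 min at 37 °C, then PEP added and reacted 15 min at 37 °C. Phosphate read by malachite green at 650 nm. Duplicates; residual activity is versus DMSO control.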

Escherichia coli [8] = assay: Inhibition of Escherichia coli MurA assessed as residual activity at 1 mM using UNAG and PEP as substrate preincubated for 30 mins in presence of UNAG followed by PEP addition and measured after 15 mins by malachite green colorimetric assay relative to control; settings: time 45.0 min
Escherichia coli [9] = assay: Inhibition of Escherichia coli MurA assessed as residual activity at 25 uM using UNAG and PEP as substrate preincubated for 30 mins in presence of UNAG followed by PEP addition and measured after 15 mins by malachite green colorimetric assay relative to control
Escherichia coli [10] = assay: Inhibition of Escherichia coli MurA assessed as residual activity at 250 uM using UNAG and PEP as substrate preincubated for 30 mins in presence of UNAG followed by PEP addition and measured after 15 mins by malachite green colorimetric assay relative to control; settings: time 45.0 min
[11] = Drug degradation in pH 7.4 PBS buffer at 100 uM measured up to 24 hrs by LC-MS/MS analysis; type: physicochemical; settings: pH 7.4, 24 h

Row | Compound | Activity (Escherichia coli [1]) [%] | Activity [2] [%] | IC50 [3] [µM] | Activity (Staphylococcus aureus) [%] | Activity [4] [%] | Activity [5] [%] | IC50 [6] [µM] | Activity (Escherichia coli [7]) [%] | Activity (Escherichia coli [8]) [%] | Activity (Escherichia coli [9]) [%] | Activity (Escherichia coli [10]) [%] | Stabilty [11]
1 | O=c1[nH]sc2ccccc12 | 2 | 96 | 1.1 | 0 | 100 | 100 | 0.926 | 99 | – | – | – | –
2 | C/C=N/Nc1cc2ccccc2cn1 | 99 | 100 | – | 54 | 100 | 79 | – | 100 | – | – | – | –
3 | C/C=C/C#N | 100 | 87 | – | 97 | 100 | 90 | – | 100 | – | – | – | –
4 | S=C=Nc1ccccc1 [PHENYLISOTHIOCYANATE] | 53 | 98 | 90 | 75 | 100 | 67 | – | 91 | – | – | – | –
5 | O=C(CCl)Nc1cc(C(F)(F)F)cc(C(F)(F)F)c1 | – | – | 75 | 96 | 75 | 96 | 100 | 80 | – | – | – | –
6 | Cc1ccc(S)cc1 | 6 | 67 | 1.25 | 23 | 100 | 100 | 7.83 | 94 | – | – | – | –
7 | N#C/C=C/C(F)(F)F | 47 | 88 | 95 | 81 | 100 | 86 | – | 100 | 100 | – | – | –
8 | COc1ccc(N=C=S)cc1 | 33 | 99 | 45 | 91 | 100 | 55 | – | 94 | – | – | – | –
9 | O=C1C=CC(=O)N1C1CCCCC1 | 1 | 89 | 0.554 | 0.3 | 96 | 96 | 0.652 | 100 | – | 85 | – | –
10 | COC(=O)/C=C/C(=O)OC [DIMETHYL FUMARATE] | 50 | 100 | 172 | 82 | 100 | 89 | – | 90 | 88 | – | – | –
11 | S=C=NCc1ccccc1 [BENZYL ISOTHIOCYANATE] | 3 | 18 | 3.7 | 41 | 75 | 22 | – | 100 | – | – | – | –
12 | CCOC(=O)C#CC(F)(F)F | 15 | 89 | 24 | 31 | 100 | 99 | 47 | 98 | – | – | 100 | –
13 | O=C(CCl)c1ccccc1 [PHENACYL CHLORIDE] | 3 | 34 | 2.25 | 7 | 63 | 86 | 3.02 | 93 | – | – | – | –
14 | O=C(CBr)c1ccccc1 | 2 | 27 | – | 7 | 83 | 75 | – | 94 | – | – | – | –
15 | CC#CC(=O)OCC | 82 | 84 | – | 91 | 96 | 96 | – | 100 | – | – | – | –
16 | O=C1C=CC(=O)N1Cc1ccccc1 | 2 | 87 | 0.565 | 0 | 100 | 96 | 1.04 | 99 | – | – | – | –
17 | C=CC(=O)N1CCC(Cc2ccccc2)CC1 | – | – | – | – | – | – | – | – | – | – | – | Unstable
18 | C=CC(=O)Nc1cc(C(F)(F)F)cc(C(F)(F)F)c1 | – | – | 164 | 72 | – | 92 | – | 100 | 86 | – | – | –
19 | C=CS(=O)(=O)c1ccccc1 [(ETHENYLSULFONYL)BENZENE] | 12 | 87 | 15 | 30 | 100 | 93 | 34 | 96 | – | – | – | –
20 | COc1ccccc1C(=O)CBr | 3 | 55 | 0.384 | 4 | 90 | 74 | 1.82 | 100 | – | – | – | –
21 | O=C(CCl)Nc1ccccc1 | 100 | 88 | – | 59 | 100 | 99 | – | 95 | – | – | – | –
22 | O=C(CCl)N1CCC(Cc2ccccc2)CC1 | – | – | – | 55 | 78 | – | – | 99 | – | – | – | –
23 | C[C@@H]1O[C@@H]1P(=O)(O)O | – | – | – | – | – | – | – | – | – | 3 | – | –
24 | COc1cc2c(cc1OC)CN(C(=O)CCl)CC2 | 61 | – | 141 | 54 | – | 97 | 171 | 98 | – | – | – | –
25 | CCOC(=O)C#Cc1ccccc1 | 75 | 70 | – | 67 | 85 | 92 | – | 99 | – | – | – | –
26 | FC(F)(F)c1cccc(N=C=S)c1 | 3 | 97 | 28 | 9 | 100 | 87 | 53 | 99 | – | – | – | –
27 | C/C=C/C(=O)OC | 41 | 97 | 227 | 66 | 100 | 84 | – | 96 | – | – | – | –
28 | COc1cc(NC(=O)CCl)cc(OC)c1 | 61 | 87 | – | 52 | 90 | 84 | – | 96 | – | – | – | –
